According to article PMC10983000 (Journal of Medicinal Chemistry, 2024):

What was measured:
[1] = test system: pAKT in T47D (PI3Kα^H1047R) cells; experiment: pAKT AlphaLISA assay, T47D; format: cell-based; settings: for IC50: Homo sapiens, T47D, 24 h, read-out: pAKT AlphaLISA IC50 T47D, T47D (PI3Kα^H1047R), inhibition of pAKT formation after 24 h of treatment
[2] = test system: pAKT in SKBR3 (PI3Kα^WT) cells; experiment: pAKT AlphaLISA assay, SKBR3; format: cell-based; settings: Homo sapiens, SK-BR-3, 24 h, read-out: pAKT AlphaLISA IC50 SKBR3
[3] = test system: T47D (PI3Kα^H1047R) cells; experiment: Viability assay; format: cell-based; settings: for viability selectivity 1047R/WT IC50: T47D vs SKBR3 viability IC50
[4] = Intrinsic clearance in human hepatocytes; format: in vitro ADME
[5] = Intrinsic clearance in mouse hepatocytes; format: in vitro ADME
Method in brief: (§1)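 CLint was derived by scaling in vitro half-lives measured in pooled hepatocytes.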

[6] = Intrinsic clearance in rat hepatocytes; format: in vitro ADME
Method in brief: as §1

[7] = Intrinsic clearance in dog hepatocytes; format: in vitro ADME
Method in brief: as §1

Mouse pharmacokinetics = format: in vivo, CD-1 Mouse
Rat pharmacokinetics = format: in vivo; settings: male, Sprague-Dawley, plasma, iv, 3 mg/kg
[8] = test system: pAKT in HCC1954 tumors (PI3Kα^H1047R); experiment: Single dose pharmacodynamic study, HCC1954 tumor model; format: in vivo, mouse; settings: PO 100 or 300 mg/kg single dose
Method in brief: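 Mice carried xenografts of HCC1954, an ER-/HER2+ human breast tumour line with endogenous PI3Kα H1047R. They received a single dose of test compound, and tumour pAKT modulation was measured at 1 h and at 8 h post dose.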

[9] = Metabolite ID in human hepatocytes; format: in vitro ADME

Cc1cc([C@@H](C)Nc2ccccc2C(=O)O)c2oc(N3CCC(C)(C)CC3)c(C)c(=O)c2c1 [Compound 4, reference compound]
IC50 [1]: 3 nM
IC50 [2]: 3180 nM

Cc1ccccc1C1NC(=O)c2cc(NC3COC3)cc(NC(=O)c3csc4ccccc34)c21 (stereo not shown) [Compound 5, reference compound]
IC50 [1]: 332 nM
IC50 [2]: 115 nM

Cc1cc([C@@H](C)Nc2ccccc2C(=O)O)c2nc(N3CCCCC3)cc(=O)n2c1 [Compound 7]
IC50 [1]: 78 nM
IC50 [2]: 5890 nM
viability selectivity 1047R/WT IC50 [3]: > 9

Cc1cc([C@@H](C)Nc2ccccc2C(=O)O)c2nc(N3CCCCC3)c(C)c(=O)n2c1 [Compound 8]
IC50 [1]: 3 nM
IC50 [2]: 1460 nM
viability selectivity 1047R/WT IC50 [3]: > 83

Cc1cc(C(C)Nc2ccccc2C(=O)O)c2nc(N3CCC(C)(C)CC3)n(C)c(=O)c2c1 (stereo not shown) [Compound 9]
IC50 [1]: 179 nM
fold decrease in potency (viability) compared to compound 4 ([3]; T47D viability): 39 fold

Cc1cc(C(C)Nc2ccccc2C(=O)O)c2nc(N3CCCCC3)ncc2c1 (stereo not shown) [Compound 10]
IC50 [1]: 2540 nM

Cc1cc([C@@H](C)Nc2ccccc2C(=O)O)c2nc(N3CCCCC3)c(F)c(=O)n2c1 [Compound 11]
IC50 [1]: 0.3 nM
IC50 [2]: > 10000 nM

Cc1cc([C@@H](C)Nc2ccccc2C(=O)O)c2nc(N3CCCCC3)c(C#N)c(=O)n2c1 [Compound 12]
IC50 [1]: 1 nM
fold more potent than 8 ([1]; pAKT T47D): 3 fold
IC50 [2]: 4740 nM
fold more stable in human hepatocytes than 8 ([4]; Clint human hepatocytes): 4 fold

Cc1cc([C@@H](C)Nc2ccccc2C(=O)O)c2nc(N3CCCCC3)c(C(F)(F)F)c(=O)n2c1 [Compound 13]
IC50 [1]: 28 nM
IC50 [2]: > 10000 nM

Cc1cc([C@@H](C)Nc2ccccc2C(=O)O)c2nc(N3CCCCC3)c(C(N)=O)c(=O)n2c1 [Compound 14]
IC50 [1]: > 10000 nM
IC50 [2]: > 10000 nM

Cc1cc([C@@H](C)Nc2ccccc2C(=O)O)c2nc(N3CCC(F)(F)CC3)c(C#N)c(=O)n2c1 [Compound 17, (R)-2-((1-(3-Cyano-2-(4,4-difluoropiperidin-1-yl)-7-methyl-4-oxo-4H-pyrido[1,2-a]pyrimidin-9-yl)ethyl)amino)benzoic Acid]
fold decrease of intrinsic clearance in human hepatocytes compared to 12 [4]: 3 fold
CLint scaled [5]: 304 mL/min/kg
CLint scaled [6]: 70 mL/min/kg
CLint scaled [7]: 104 mL/min/kg
clearance (Mouse pharmacokinetics; female, CD-1, mouse, plasma, iv, 3 mg/kg): 180 mL/min/kg
bioavailability in rodents (Mouse pharmacokinetics; rodents (mouse and rat)): 48–57 %F
clearance (Rat pharmacokinetics): 46 mL/min/kg
pAKT inhibition after oral dosing [8]: negligible inhibition of pAKT
metabolite identified in human hepatocytes [9]: glucuronidation of the benzoic acid was the only discernible metabolite

Cc1cc([C@@H](C)Nc2ccccc2C(=O)O)c2nc(C3CCC(F)(F)CC3)c(C#N)c(=O)n2c1 [Compound 19]
fold loss in potency in T47D cellular viability assay ([3]; on replacing the piperidine nitrogen (4,4-difluorocyclohexane)): 5 fold

Cc1cc([C@@H](C)Nc2ccc(Cl)cc2C(=O)O)c2nc(N3CCC(F)(F)CC3)c(C#N)c(=O)n2c1 [Compound 24]
IC50 [1]: 15 nM
